Consider 72 compounds from ChEMBL document CHEMBL4513216, “Probing the Open Global Health Chemical Diversity Library for Multistage-Active Starting Points for Next-Generation Antimalarials” (ACS Infect Dis, 2020).

The structures appear in SMILES notation.

The series can be described thus: Toxicity liver stage against HepG2, at 10uM. Further details: test concentration 10 uM, cell line HepG2-A16-CD81EGFP. It counts as cell-based. The settings on record: human, HepG2-A16-CD81EGFP cells; read-out: INHIBITION
The procedure, abridged: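 Uninfected HepG2-A16-CD81EGFP cells, 3 × 10^3 per well, 1536-well, plated on prespotted compound at 10 μM final, parasite-free screening media added to match infected plates; puromycin 10 μM positive, DMSO 0.5% negative; run in parallel with 48 h PbLuc assay at 37 °C, 5% CO2; viability by CellTiter-Glo luminescence, normalized to controls.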
For the compound `COC1CCCN(Cc2nc(Cc3ccccc3F)no2)C1` (configuration not stated), the cytotoxicity at 10 µM was -4.23%. For the compound `O=S(=O)(NC[C@H]1C[C@@H]2CCN1C[C@@H]2CN1CCOCC1)c1ccccc1`, the cytotoxicity at 10 µM stood at 1.82%. With `COC1CN(C(=O)CC2CCCC2)CCC(=O)N(C)c2ccccc21` (configuration not stated), the cytotoxicity at 10 µM was -32.8%. `Cn1ccc2ccc(C(=O)NC3CCOC(C)(C)C3)cc21` (configuration not stated): the cytotoxicity at 10 µM stood at 3.13%. For `COC(=O)CC(C1=Cc2ccccc2OC1)c1oc(C)cc(=O)c1O` (configuration not stated), the cytotoxicity at 10 µM is -8.51%. With `CCS(=O)(=O)c1nnc([C@@H](N)Cc2ccccc2)o1`, the cytotoxicity at 10 µM was found to be 6.99%. Turning to `CCCSc1nn(CCCN(C)C)c2nc3sc(C)c(CC)c3c(=O)n12`, the cytotoxicity at 10 µM was -3.63%. Consider `CN1CCN(C(=O)c2cc3sccc3n2Cc2ccccc2Cl)CC1`, for which the cytotoxicity at 10 µM worked out at 2.3%. As for `COCCSc1ccc(-n2cccn2)nn1`, the cytotoxicity at 10 µM was -24.6%.

In the case of `O=c1ccc2c([nH]1)CCC(NCc1ccncc1)C2` (configuration not stated), the cytotoxicity at 10 µM is -6.22%. On to `CC(C)COCC1CN(Cc2ccco2)Cc2ncn(C)c21` (configuration not stated), for which the cytotoxicity at 10 µM worked out at 4.24%. On to `O=C(c1cnccn1)N1CCN(Cc2cccnc2)c2ncccc2C1`, for which the cytotoxicity at 10 µM was -1.52%. As for `COc1ccccc1C1CC(=O)Nc2c1c(=O)[nH]n2C1CCCC1` (configuration not stated), the cytotoxicity at 10 µM was -3.85%. Take `CC(=O)N1[C@@H](C(=O)NCC2CC2)C[C@@H]2CN(Cc3ccco3)C[C@@H]21`: the cytotoxicity at 10 µM was determined as 4.22%. On to `CCCc1nc(N2CCCCC2)c2c(n1)c(C)nn2CC`, for which the cytotoxicity at 10 µM was 7.46%. Turning to `Cc1ncc(CNC(=O)Cc2cccs2)c(C2CCCN2C)n1` (configuration not stated), the cytotoxicity at 10 µM was -0.279%. Take `C[S+]([O-])c1cccc(NC(=O)N[C@H](CCO)c2ccccc2)c1` (some centres not stated): the cytotoxicity at 10 µM was -3.13%. `CC(C)OC(=O)CC(NC(=O)CCn1cccn1)c1ccccc1` (configuration not stated): the cytotoxicity at 10 µM is -12.2%. As for `CCCS(=O)(=O)N1CCN(CCCO)CC1`, the cytotoxicity at 10 µM came out at 5.96%.

As to `Cc1cn2nc(N(C)C3CCCN(c4cccnn4)C3)sc2n1` (configuration not stated), the cytotoxicity at 10 µM was found to be 4.29%.

Turning to `COc1cc(C)c(S(=O)(=O)CC(=O)N(C)C(C)C)cc1OC`, the cytotoxicity at 10 µM is 4.02%. Turning to `CC(C)c1nc(NC(=O)CCCn2cccc2)n(C)n1`, the cytotoxicity at 10 µM was -7.71%. For the compound `COc1ccc(OCCN(C)S(=O)(=O)c2cnn(C)c2)cc1`, the cytotoxicity at 10 µM is -2.82%. On to `Cc1ccc(N(CC(=O)N2CCCCC2)C(=O)C2COCCO2)cc1` (configuration not stated), for which the cytotoxicity at 10 µM is 13.6%. In the case of `Cn1cccc1C(=O)NC(C)(C(N)=O)c1cccc(Cl)c1` (configuration not stated) it was 4.07%; in that of `CC(=O)N(C)C1CCN(C(=O)NCC(C)Cc2cccs2)CC1` (configuration not stated), -1.99%. `CCN1CCCC(CNC(=O)CCc2ccc(OC)c(F)c2)C1` (configuration not stated): the cytotoxicity at 10 µM was -3.42%. Take `Cc1ccccc1C(=O)NC1CCN(c2cnn(C)c2)C1=O` (configuration not stated): the cytotoxicity at 10 µM is 4.19%. As for `c1csc(-c2nc(CN3CCCCC3Cn3cccn3)co2)c1` (configuration not stated), the cytotoxicity at 10 µM is 3.22%. Take `CNC(=O)NC(=O)CCSCc1cc(F)cc2cccnc12`: the cytotoxicity at 10 µM was -5.31%. Turning to `Cc1cc(CN2CCN(Cc3cnc4c(c3)c(C)nn4C)CC2)on1`, the cytotoxicity at 10 µM was -12.6%. For the compound `c1csc(-c2nnc(CSCCN3CCOCC3)o2)c1`, the cytotoxicity at 10 µM was -5.77%.

For `COCCCS(=O)(=O)N1CCN(C(=O)CO)CC1`, the cytotoxicity at 10 µM was -0.995%. Under `Nc1cc2c(nn1)CCN(C(=O)c1csc(-c3ccco3)n1)C2` stands -2.79%; under `CC[C@@H](CO)Nc1nccc(-c2cnc3sc(C)cn3c2=O)n1`, -14%; under `CC(C)(CN1CCOCC1)CN1CCC(Cc2cccc(CO)c2)C1` (configuration not stated), -7.73%. As for `CCOC(=O)c1n[nH]cc1CN1CCOC(Cc2ccc(OC)cc2)C1` (configuration not stated), the cytotoxicity at 10 µM was -0.734%. For `CC(C)n1ccnc1C1CCN(c2nccc(C(F)(F)F)n2)CC1`, the cytotoxicity at 10 µM is 2.52%.

As to `CCc1nc(C)c(C(=O)N2CCNCC2C(=O)Nc2ccc(C)nc2)o1` (configuration not stated), the cytotoxicity at 10 µM is -4%. Regarding `O=C(CCn1cc(Cl)cn1)N1CCN(CCOc2ccccc2)CC1`, the cytotoxicity at 10 µM worked out at 4.92%. Turning to `COc1c(F)cccc1C(=O)NC(C)c1cnn(C)c1` (configuration not stated), the cytotoxicity at 10 µM was 24.5%. With `c1cc(-c2nccn2CCc2nc3c(s2)CCC3)ccn1`, the cytotoxicity at 10 µM amounted to 6.15%.

Take `COc1cccc2c1OCCCN(Cc1c[nH]nc1C(=O)O)C2`: the cytotoxicity at 10 µM was 6.5%.

Turning to `CN(CCc1ccccn1)C(=O)c1ccccc1F`, the cytotoxicity at 10 µM is -10.5%. Regarding `NC(=O)c1cnc2n1CCN(C(=O)c1ccc(-c3cc[nH]n3)cc1)C2`, the cytotoxicity at 10 µM was -2.79%. Regarding `Fc1cc(Cl)cnc1N1CCCC(c2nccn2CC2CC2)C1` (configuration not stated), the cytotoxicity at 10 µM was 4.8%. As to `CC(C)c1nccn1CCCNC(=O)c1ccc(-c2ccncc2)nc1`, the cytotoxicity at 10 µM was -9.77%.

As for `CN1CCc2nc(N(C)C)nc(N3CCC(O)CC3)c2C1`, the cytotoxicity at 10 µM was -0.879%.

For the compound `Cc1nccn1Cc1nnc(C2CCCN(c3cnccn3)C2)n1C` (configuration not stated), the cytotoxicity at 10 µM is 2.73%.

`CCn1nc(C)c(CCNC(=O)C2CCCN(C(=O)N(C)C)C2)c1C` (configuration not stated): the cytotoxicity at 10 µM was found to be 0.874%. Under `CC(C)c1noc(CN2CCCN(Cc3cccs3)CC2)n1` stands -6.86%; under `NC(=O)C1CCN(C(=O)c2cccn2Cc2cccs2)C1` (configuration not stated), -8.5%; under `Cc1nc(C2CCCN(C(=O)c3ccoc3)C2)no1` (configuration not stated), -13.1%. Under `CC(=O)Nc1nc(CN2CCOC(Cn3cncn3)C2)cs1` (configuration not stated) stands -27.5%; under `Cc1cccc(C(=O)N2CCC(C(=O)c3cc(F)ccc3F)CC2)n1`, -0.448%. For `O=C(CCc1cccs1)N1CCCC(N2CCNC2=O)C1` (configuration not stated), the cytotoxicity at 10 µM is -6.7%.

Consider `Cc1ncc(C(=O)NC2CCc3nccn3C2)c(C(C)C)n1` (configuration not stated), for which the cytotoxicity at 10 µM is -2.31%. Turning to `O=C(NCCC(=O)N1CCCc2ccccc21)c1ccc(F)cc1F`, the cytotoxicity at 10 µM is -10.1%.

As for `Cn1cc(C(=O)N2CCCC(n3cncn3)C2)ccc1=O` (configuration not stated), the cytotoxicity at 10 µM was -5.03%.

Take `O=C(CCNC(=O)C1CCCC1)NCc1ccccc1Cn1cncn1`: the cytotoxicity at 10 µM was -5.63%. In the case of `CCNc1cc2c(nn1)CCN(C(=O)Cc1c(C)noc1C)C2` it was -8.89%. `CC(C)C(C(=O)N1CCCN(Cc2nccn2C)CC1)N1CCCC1` (configuration not stated): the cytotoxicity at 10 µM is -13%. As for `Cn1cc(NC(=O)N2CCC(c3ccccc3)CC2)ccc1=O`, the cytotoxicity at 10 µM is -9.42%. Regarding `Cc1ccc(NC2CCN(C(=O)c3cc[nH]n3)CC2)nn1`, the cytotoxicity at 10 µM is -15.2%.

In the case of `CS(=O)(=O)NCCCN1CCCC1Cc1ccccc1` (configuration not stated), the cytotoxicity at 10 µM was -11.7%. Turning to `CN(Cc1ccc(F)cc1)C(=O)CN1CCCC(Cn2cncn2)C1` (configuration not stated), the cytotoxicity at 10 µM was -14.8%.

In the case of `Cc1ccc(NC2CCN(C(=O)c3cc(C(N)=O)cs3)CC2)nn1`, the cytotoxicity at 10 µM amounted to 2.94%. Turning to `COc1c(C2CCCN2C(=O)c2ccc3cc[nH]c3c2)c(C)nn1C` (configuration not stated), the cytotoxicity at 10 µM is -2.74%. With `CNc1nc(C2CCCN2C(C)=O)nc2c1CN(CCO)CC2` (configuration not stated), the cytotoxicity at 10 µM is 2.69%. As to `COCC1CN(C(=O)COc2ccccc2)Cc2cn(C)nc21` (configuration not stated), the cytotoxicity at 10 µM turned out to be 0.55%. For `Cc1ccc(CN2CCC3(CC2)COCCN3S(C)(=O)=O)o1`, the cytotoxicity at 10 µM was found to be 8.86%. As to `CN(C)S(=O)(=O)N1C[C@@H]2COC[C@]2(COc2ccccn2)C1`, the cytotoxicity at 10 µM came out at 0.705%.
